The source made the active and inactive calls. The rule behind the calls is not given here.
Legend:
[1] = test system: Heterodera zeae; assay: Nematicidal activity against Heterodera zeae infective stage larvae assessed as nematode mortality at 0.125% under dark conditions measured 72 hr post dose by stereoscopic microscopy; format: functional
Outline: (§1)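 Freshly hatched H. zeae second-stage juveniles, 100 per Petri plate, three replicates. Samples in MeOH, DMSO or water were tested in glass cavity blocks; petroleum ether samples were dried onto the block and larvae transferred on agar pieces. Percentages are dilutions of 30 mg/mL stocks (extracts/fractions) or 1 mg/mL stocks (pure compounds). Incubated at 28 ± 2 °C in light or dark box; mortality averaged over three replicates.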

[2] = test system: Heterodera zeae; assay: Nematicidal activity against Heterodera zeae infective stage larvae assessed as nematode mortality at 5% under light conditions measured 5 to 60 min post dose by stereoscopic microscopy; format: functional, organism-based
Outline: (§2)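 H. zeae freshly hatched second-stage juveniles, 100 per plate, three replicates, at 28 ± 2 °C under light or in a dark box. Dilutions are % of a stock: 30 mg/mL for extracts/fractions, 1 mg/mL for pure compounds. Methanol-, DMSO- or water-soluble samples were tested in glass cavity blocks. Petroleum ether-soluble samples were air-dried in the block and covered with agar pieces bearing cultured larvae. Mortality was followed over 5–60 min; each value is the mean of three experiments.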

[3] = test system: Heterodera zeae; assay: Nematicidal activity against Heterodera zeae infective stage larvae assessed as nematode mortality at 0.25% under dark conditions measured 48 hr post dose by stereoscopic microscopy; format: functional; outline: as §1
[4] = test system: Heterodera zeae; assay: Nematicidal activity against Heterodera zeae infective stage larvae assessed as nematode mortality at 1% under light conditions measured 24 hr post dose by stereoscopic microscopy; format: functional; outline: as §1
[5] = test system: Heterodera zeae; assay: Nematicidal activity against Heterodera zeae infective stage larvae assessed as nematode mortality at 0.25% under dark conditions measured 24 hr post dose by stereoscopic microscopy; format: functional; outline: as §1
[6] = test system: Heterodera zeae; assay: Nematicidal activity against Heterodera zeae infective stage larvae assessed as nematode mortality at 0.25% under dark conditions measured 72 hr post dose by stereoscopic microscopy; format: functional; outline: as §1
[7] = test system: Heterodera zeae; assay: Nematicidal activity against Heterodera zeae infective stage larvae assessed as nematode mortality at 0.125% under dark conditions measured 5 to 60 min post dose by stereoscopic microscopy; format: functional, organism-based; outline: as §2
[8] = test system: Heterodera zeae; assay: Nematicidal activity against Heterodera zeae infective stage larvae assessed as nematode mortality at 0.5% under dark conditions measured 5 to 60 min post dose by stereoscopic microscopy; format: functional, organism-based; outline: as §2
[9] = test system: Heterodera zeae; assay: Nematicidal activity against Heterodera zeae infective stage larvae assessed as nematode mortality at 0.125% under light conditions measured 48 hr post dose by stereoscopic microscopy; format: functional; outline: as §1
[10] = test system: Heterodera zeae; assay: Nematicidal activity against Heterodera zeae infective stage larvae assessed as nematode mortality at 2% under dark conditions measured 5 to 60 min post dose by stereoscopic microscopy; format: functional, organism-based; outline: as §2
[11] = test system: Heterodera zeae; assay: Nematicidal activity against Heterodera zeae infective stage larvae assessed as nematode mortality at 0.5% under light conditions measured 48 hr post dose by stereoscopic microscopy; format: functional; outline: as §1
[12] = test system: Heterodera zeae; assay: Nematicidal activity against Heterodera zeae infective stage larvae assessed as nematode mortality at 0.125% under light conditions measured 24 hr post dose by stereoscopic microscopy; format: functional; outline: as §1
[13] = test system: Heterodera zeae; assay: Nematicidal activity against Heterodera zeae infective stage larvae assessed as nematode mortality at 0.5% under dark conditions measured 48 hr post dose by stereoscopic microscopy; format: functional; outline: as §1
[14] = test system: Heterodera zeae; assay: Nematicidal activity against Heterodera zeae infective stage larvae assessed as nematode mortality at 1% under light conditions measured 5 to 60 min post dose by stereoscopic microscopy; format: functional, organism-based; outline: as §2
[15] = test system: Heterodera zeae; assay: Nematicidal activity against Heterodera zeae infective stage larvae assessed as nematode mortality at 0.25% under light conditions measured 5 to 60 min post dose by stereoscopic microscopy; format: functional, organism-based; outline: as §2
[16] = test system: Heterodera zeae; assay: Nematicidal activity against Heterodera zeae infective stage larvae assessed as nematode mortality at 0.5% under light conditions measured 24 hr post dose by stereoscopic microscopy; format: functional; outline: as §1
[17] = test system: Heterodera zeae; assay: Nematicidal activity against Heterodera zeae infective stage larvae assessed as nematode mortality at 0.5% under light conditions measured 72 hr post dose by stereoscopic microscopy; format: functional; outline: as §1
[18] = test system: Heterodera zeae; assay: Nematicidal activity against Heterodera zeae infective stage larvae assessed as nematode mortality at 0.25% under light conditions measured 24 hr post dose by stereoscopic microscopy; format: functional; outline: as §1
[19] = test system: Heterodera zeae; assay: Nematicidal activity against Heterodera zeae infective stage larvae assessed as nematode mortality at 0.5% under light conditions measured 5 to 60 min post dose by stereoscopic microscopy; format: functional, organism-based; outline: as §2
[20] = test system: Heterodera zeae; assay: Nematicidal activity against Heterodera zeae infective stage larvae assessed as nematode mortality at 0.5% under dark conditions measured 72 hr post dose by stereoscopic microscopy; format: functional; outline: as §1
[21] = test system: Heterodera zeae; assay: Nematicidal activity against Heterodera zeae infective stage larvae assessed as nematode mortality at 0.5% under dark conditions measured 24 hr post dose by stereoscopic microscopy; format: functional; outline: as §1
[22] = test system: Heterodera zeae; assay: Nematicidal activity against Heterodera zeae infective stage larvae assessed as nematode mortality at 0.25% under light conditions measured 72 hr post dose by stereoscopic microscopy; format: functional; outline: as §1
[23] = test system: Heterodera zeae; assay: Nematicidal activity against Heterodera zeae infective stage larvae assessed as nematode mortality at 1% under dark conditions measured 72 hr post dose by stereoscopic microscopy; format: functional; outline: as §1
[24] = test system: Heterodera zeae; assay: Nematicidal activity against Heterodera zeae infective stage larvae assessed as nematode mortality at 0.125% under light conditions measured 5 to 60 min post dose by stereoscopic microscopy; format: functional, organism-based; outline: as §2
[25] = test system: Heterodera zeae; assay: Nematicidal activity against Heterodera zeae infective stage larvae assessed as nematode mortality at 5% under dark conditions measured 5 to 60 min post dose by stereoscopic microscopy; format: functional, organism-based; outline: as §2
[26] = test system: Heterodera zeae; assay: Nematicidal activity against Heterodera zeae infective stage larvae assessed as nematode mortality at 2% under light conditions measured 5 to 60 min post dose by stereoscopic microscopy; format: functional, organism-based; outline: as §2
[27] = test system: Heterodera zeae; assay: Nematicidal activity against Heterodera zeae infective stage larvae assessed as nematode mortality at 0.25% under light conditions measured 48 hr post dose by stereoscopic microscopy; format: functional; outline: as §1
[28] = test system: Heterodera zeae; assay: Nematicidal activity against Heterodera zeae infective stage larvae assessed as nematode mortality at 0.25% under dark conditions measured 5 to 60 min post dose by stereoscopic microscopy; format: functional, organism-based; outline: as §2
[29] = test system: Heterodera zeae; assay: Nematicidal activity against Heterodera zeae infective stage larvae assessed as nematode mortality at 1% under light conditions measured 48 hr post dose by stereoscopic microscopy; format: functional; outline: as §1
[30] = test system: Heterodera zeae; assay: Nematicidal activity against Heterodera zeae infective stage larvae assessed as nematode mortality at 1% under light conditions measured 72 hr post dose by stereoscopic microscopy; format: functional; outline: as §1
[31] = test system: Heterodera zeae; assay: Nematicidal activity against Heterodera zeae infective stage larvae assessed as nematode mortality at 1% under dark conditions measured 5 to 60 min post dose by stereoscopic microscopy; format: functional, organism-based; outline: as §2
[32] = test system: Heterodera zeae; assay: Nematicidal activity against Heterodera zeae infective stage larvae assessed as nematode mortality at 0.125% under light conditions measured 72 hr post dose by stereoscopic microscopy; format: functional; outline: as §1
[33] = test system: Heterodera zeae; assay: Nematicidal activity against Heterodera zeae infective stage larvae assessed as nematode mortality at 1% under dark conditions measured 24 hr post dose by stereoscopic microscopy; format: functional; outline: as §1
[34] = test system: Heterodera zeae; assay: Nematicidal activity against Heterodera zeae infective stage larvae assessed as nematode mortality at 1% under dark conditions measured 48 hr post dose by stereoscopic microscopy; format: functional; outline: as §1
[35] = test system: Heterodera zeae; assay: Nematicidal activity against Heterodera zeae infective stage larvae assessed as nematode mortality at 0.125% under dark conditions measured 48 hr post dose by stereoscopic microscopy; format: functional; outline: as §1
[36] = test system: Heterodera zeae; assay: Nematicidal activity against Heterodera zeae infective stage larvae assessed as nematode mortality at 0.125% under dark conditions measured 24 hr post dose by stereoscopic microscopy; format: functional; outline: as §1

Structure (SMILES)	mortality [1]	Activity [2]	mortality [3]	mortality [4]	mortality [5]	mortality [6]	Activity [7]	Activity [8]	mortality [9]	Activity [10]	mortality [11]	mortality [12]	mortality [13]	Activity [14]	Activity [15]	mortality [16]	mortality [18]	Activity [19]	mortality [21]	mortality [22]	further results
O=c1c(O)c(-c2ccc(O)c(O)c2)oc2cc(O)cc(O)c12 [QUERCETIN]	40%	inactive	50%	50%	40%	50%	inactive	inactive	50%	inactive	50%	40%	50%	inactive	inactive	50%	40%	inactive	40%	70%	mortality [17]: 80%; mortality [20]: 70%; mortality [23]: 70%; Activity [24]: inactive; Activity [25]: inactive; Activity [26]: inactive; mortality [27]: 50%; Activity [28]: inactive; mortality [29]: 50%; mortality [30]: 70%; Activity [31]: inactive; mortality [32]: 80%; mortality [33]: 50%; mortality [34]: 70%; mortality [35]: 40%; mortality [36]: 40%
CCCCCCCC/C=C\CCCCCCCC(=O)OC [METHYL OLEATE]	10%	inactive	10%	50%	10%	10%	inactive	inactive	50%	inactive	100%	10%	100%	inactive	inactive	50%	10%	inactive	40%	100%	Activity [24]: inactive; Activity [25]: inactive; Activity [26]: inactive; mortality [27]: 50%; Activity [28]: inactive; mortality [29]: 100%; Activity [31]: inactive; mortality [32]: 100%; mortality [33]: 50%; mortality [34]: 100%; mortality [35]: 10%; mortality [36]: 10%
CCCCCCCCCCCCCCCCCC(=O)O [STEARIC ACID]	70%	inactive	70%	100%	40%	100%	inactive	inactive	50%	inactive	70%	50%	70%	inactive	inactive	50%	40%	inactive	50%	100%	mortality [17]: 100%; mortality [20]: 100%; Activity [24]: inactive; Activity [25]: inactive; Activity [26]: inactive; mortality [27]: 70%; Activity [28]: inactive; Activity [31]: inactive; mortality [32]: 70%; mortality [33]: 100%; mortality [34]: 100%; mortality [35]: 50%; mortality [36]: 40%
COc1ccc(C(=O)O)cc1OC [VERATRIC ACID]	50%	inactive	40%	80%	30%	80%	inactive	inactive	50%	inactive	80%	10%	50%	inactive	inactive	60%	10%	inactive	50%	100%	mortality [17]: 100%; mortality [20]: 80%; mortality [23]: 90%; Activity [24]: inactive; Activity [25]: inactive; Activity [26]: inactive; mortality [27]: 50%; Activity [28]: inactive; mortality [29]: 100%; Activity [31]: inactive; mortality [32]: 100%; mortality [33]: 50%; mortality [34]: 60%; mortality [35]: 20%; mortality [36]: 10%
CCCCCCCC/C=C\CCCCCCCC(=O)O [OLEIC ACID]	10%	inactive	10%	50%	10%	10%	inactive	inactive	50%	inactive	100%	10%	100%	inactive	inactive	50%	10%	inactive	40%	100%	Activity [24]: inactive; Activity [25]: inactive; Activity [26]: inactive; mortality [27]: 50%; Activity [28]: inactive; mortality [29]: 100%; Activity [31]: inactive; mortality [32]: 100%; mortality [33]: 50%; mortality [34]: 100%; mortality [35]: 10%; mortality [36]: 10%

— ChEMBL document CHEMBL3046615, “Isolation of nematicidal compounds from Tagetes patula L. yellow flowers: structure-activity relationship studies against cyst nematode Heterodera zeae infective stage larvae” (2011)
